Measurements collected from several papers.
Compare with care: the assays were run in different laboratories.
Read-out: cell growth or viability

SMILES | cell line | method | time | CC50
Nc1nc(O)c2ncn(COC(CO)CO)c2n1 | HEL |  | 72 h | 63 µM
CCOP(=O)(OCC)[C@@H]1C[C@H](n2cc(Cn3ccc(=O)[nH]c3=O)nn2)ON1C (racemic) | HEL |  | 72 h | > 100 µM
Cc1nc2ccc(Cl)cn2c1C(=O)N1CCN(CCn2cc(C3CC3)nn2)CC1 | HeLa | resazurin |  | > 100 µM
CCOP(=O)(OCC)[C@@H]1C[C@H](n2cc(Cn3cc(C)c(=O)[nH]c3=O)nn2)ON1C (racemic) | HEL |  | 72 h | > 100 µM
O=c1[nH]c(=O)c2ncn(C[C@@H](CO)OCP(=O)(O)O)c2[nH]1 | HEL |  | 72 h | > 300 µM
Cc1ccn2c(C(=O)N3CCN(Cc4cn(-c5ccccc5Cl)nn4)CC3)c(C)nc2c1 | HeLa | resazurin |  | > 100 µM
COc1ccc(S(=O)(=O)ON=C2C=C(C)C(=O)C(C)=C2)cc1 | HPAC |  |  | > 30 µM
Cc1nc2ccc(Cl)cn2c1C(=O)N1CCN(Cc2cn(-c3ccc(F)cc3)nn2)CC1 | HeLa | resazurin |  | > 100 µM
O=c1[nH]c(=O)c2ncn(CCOCP(=O)(O)O)c2[nH]1 | HEL |  | 72 h | 111 µM
CCOP(=O)(OCC)[C@@H]1C[C@@H](n2cc(Cn3cnc4c(N)ncnc43)nn2)ON1C (racemic) | HEL |  | 72 h | > 100 µM
C[C@H](NC(=O)[C@]1(Cc2ccccc2)CCN1C(=O)OCc1ccccc1)C(=O)NC(C)(C)C | HEL |  | 72 h | > 100 µM
